Columns and labels:
PC-3 = assay: Antiproliferative activity against human PC3 cells incubated for 48 hrs by MTT assay; assay type: functional, cell-based; conditions: PC-3, 48 h
Method in brief: (§1)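 Cells kept at 37 °C in humidified 5% CO2: MDA-MB-231, MCF-7, HeLa and HCT116 in RPMI-1640; PC-3 in DMEM/F12; both media had 10% FBS. Compounds came from 60 mM DMSO stocks diluted in medium. At 70–80% confluence, cells got fresh medium with compound for 48 h at 37 °C, with 0.1% DMSO as negative control. MTT (5 mg/mL stock) was added for 4 h, and formazan was dissolved in DMSO and read at 570 nm. % inhibition was taken relative to control, IC50 was fitted, and data are mean ± SD of three independent experiments in duplicate.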

HCT-116 [1] = assay: Induction of cell cycle arrest in human HCT116 cells assessed as accumulation at G2/M phase at 1.4 uM incubated for 24 hrs by PI staining based flow cytometric analysis (reference value: 17.48%); assay type: functional
HCT-116 [2] = assay: Induction of apoptosis in human HCT116 cells assessed as late apoptotic cells at 0.35 uM incubated for 24 hrs by Annexin-V-FITC/propidium iodide staining based flow cytometric analysis (reference value: 0.027%); assay type: functional
HCT-116 [3] = assay: Induction of apoptosis in human HCT116 cells assessed as necrotic cells at 0.7 uM incubated for 24 hrs by Annexin-V-FITC/propidium iodide staining based flow cytometric analysis (reference value: 0%); assay type: functional
HCT-116 [4] = assay: Induction of apoptosis in human HCT116 cells assessed as necrotic cells at 1.4 uM incubated for 24 hrs by Annexin-V-FITC/propidium iodide staining based flow cytometric analysis (reference value: 0%); assay type: functional
HCT-116 [5] = assay: Induction of apoptosis in human HCT116 cells incubated for 24 hrs by Annexin-V-FITC/propidium iodide staining based flow cytometric analysis; assay type: functional, cell-based
HCT-116 [6] = assay: Induction of apoptosis in human HCT116 cells assessed as early apoptotic cells at 1.4 uM incubated for 24 hrs by Annexin-V-FITC/propidium iodide staining based flow cytometric analysis (reference value: 2.28%); assay type: functional
HCT-116 [7] = assay: Induction of apoptosis in human HCT116 cells assessed as necrotic cells at 0.35 uM incubated for 24 hrs by Annexin-V-FITC/propidium iodide staining based flow cytometric analysis (reference value: 0%); assay type: functional
HCT-116 [8] = assay: Induction of cell cycle arrest in human HCT116 cells assessed as accumulation at G2/M phase at 0.7 uM incubated for 24 hrs by PI staining based flow cytometric analysis (reference value: 17.48%); assay type: functional
HCT-116 [9] = assay: Induction of cell cycle arrest in human HCT116 cells assessed as accumulation at S phase at 0.35 uM incubated for 24 hrs by PI staining based flow cytometric analysis (reference value: 45.26%); assay type: functional
[10] = target: T1, CDK2/Cyclin A2 (Homo sapiens) (UniProt P24941+P20248); assay: Potency index, ratio of AZD5438 IC50 to compound IC50 for CDK2/cyclin A2 (unknown origin) using histone H1 and ATP as substrate incubated for 40 mins by kinase-glo luminescence assay; assay type: protein-complex assay
HCT-116 [11] = assay: Induction of cell cycle arrest in human HCT116 cells assessed as debris content at 0.7 uM incubated for 24 hrs by PI staining based flow cytometric analysis (reference value: 0%); assay type: functional
[12] = target: T1, CDK2/Cyclin A2 (Homo sapiens); assay: Inhibition of CDK2/cyclin A2 (unknown origin) using histone H1 and ATP as substrate at 1 uM incubated for 40 mins by kinase-glo luminescence assay relative to control; assay type: protein-complex assay
Method in brief: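 Recombinant CDK2/cyclin A2 (0.2 µg/mL) was run with 0.1 mg/mL histone H1 and 10 µM ATP in 40 mM Tris pH 7.4, 10 mM MgCl2, 0.1 mg/mL BSA and 1 mM DTT, for 40 min at 30 °C. Compound was tested at 1 µM final, with 1% DMSO final. Remaining ATP was quantified by Kinase-Glo Plus luminescence, which is inversely related to kinase activity.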

HCT-116 [13] = assay: Induction of apoptosis in human HCT116 cells assessed as late apoptotic cells at 1.4 uM incubated for 24 hrs by Annexin-V-FITC/propidium iodide staining based flow cytometric analysis (reference value: 0.027%); assay type: functional
HCT-116 [14] = assay: Induction of cell cycle arrest in human HCT116 cells assessed as accumulation at G0/G1 phase at 0.7 uM incubated for 24 hrs by PI staining based flow cytometric analysis (reference value: 37.26%); assay type: functional
HCT-116 [15] = assay: Induction of cell cycle arrest in human HCT116 cells assessed as debris content at 0.35 uM incubated for 24 hrs by PI staining based flow cytometric analysis (reference value: 0%); assay type: functional
HeLa = assay: Antiproliferative activity against human HeLa cells incubated for 48 hrs by MTT assay; assay type: functional, cell-based; method in brief: as §1
HCT-116 [16] = assay: Induction of apoptosis in human HCT116 cells assessed as live cells at 1.4 uM incubated for 24 hrs by Annexin-V-FITC/propidium iodide staining based flow cytometric analysis (reference value: 97.7%); assay type: functional
HCT-116 [17] = assay: Induction of cell cycle arrest in human HCT116 cells assessed as accumulation at G0/G1 phase at 0.35 uM incubated for 24 hrs by PI staining based flow cytometric analysis (reference value: 37.26%); assay type: functional
MCF7 = assay: Antiproliferative activity against human MCF7 cells incubated for 48 hrs by MTT assay; assay type: functional, cell-based; conditions: MCF7, 48 h; method in brief: as §1
CDK2/Cyclin A2 = CDK2/Cyclin A2 (Homo sapiens, UniProt P24941); assay: Inhibition of CDK2/cyclin A2 (unknown origin) using histone H1 and ATP as substrate incubated for 40 mins by kinase-glo luminescence assay; assay type: protein-complex assay
HCT-116 [18] = assay: Induction of apoptosis in human HCT116 cells assessed as live cells at 0.35 uM incubated for 24 hrs by Annexin-V-FITC/propidium iodide staining based flow cytometric analysis (reference value: 97.7%); assay type: functional
HCT-116 [19] = assay: Induction of cell cycle arrest in human HCT116 cells incubated for 24 hrs by PI staining based flow cytometric analysis; assay type: functional
HCT-116 [20] = assay: Induction of cell cycle arrest in human HCT116 cells assessed as debris content at 1.4 uM incubated for 24 hrs by PI staining based flow cytometric analysis (reference value: 0%); assay type: functional
HCT-116 [21] = assay: Antiproliferative activity against human HCT116 cells incubated for 48 hrs by MTT assay; assay type: functional, cell-based; conditions: HCT-116, 48 h; method in brief: as §1
HCT-116 [22] = assay: Induction of apoptosis in human HCT116 cells assessed as early apoptotic cells at 0.35 uM incubated for 24 hrs by Annexin-V-FITC/propidium iodide staining based flow cytometric analysis (reference value: 2.28%); assay type: functional
HCT-116 [23] = assay: Induction of cell cycle arrest in human HCT116 cells assessed as accumulation at S phase at 0.7 uM incubated for 24 hrs by PI staining based flow cytometric analysis (reference value: 45.26%); assay type: functional
MDA-MB-231 = assay: Antiproliferative activity against human MDA-MB-231 cells incubated for 48 hrs by MTT assay; assay type: functional, cell-based; conditions: MDA-MB-231, 48 h; method in brief: as §1
HCT-116 [24] = assay: Induction of apoptosis in human HCT116 cells assessed as late apoptotic cells at 0.7 uM incubated for 24 hrs by Annexin-V-FITC/propidium iodide staining based flow cytometric analysis (reference value: 0.027%); assay type: functional
HCT-116 [25] = assay: Induction of cell cycle arrest in human HCT116 cells assessed as accumulation at S phase at 1.4 uM incubated for 24 hrs by PI staining based flow cytometric analysis (reference value: 45.26%); assay type: functional
HCT-116 [26] = assay: Induction of cell cycle arrest in human HCT116 cells assessed as accumulation at G0/G1 phase at 1.4 uM incubated for 24 hrs by PI staining based flow cytometric analysis (reference value: 37.26%); assay type: functional
HCT-116 [27] = assay: Induction of cell cycle arrest in human HCT116 cells assessed as accumulation at G2/M phase at 0.35 uM incubated for 24 hrs by PI staining based flow cytometric analysis (reference value: 17.48%); assay type: functional
HCT-116 [28] = assay: Induction of apoptosis in human HCT116 cells assessed as live cells at 0.7 uM incubated for 24 hrs by Annexin-V-FITC/propidium iodide staining based flow cytometric analysis (reference value: 97.7%); assay type: functional
HCT-116 [29] = assay: Induction of apoptosis in human HCT116 cells assessed as early apoptotic cells at 0.7 uM incubated for 24 hrs by Annexin-V-FITC/propidium iodide staining based flow cytometric analysis (reference value: 2.28%); assay type: functional

- IC50 (PC-3): 920 nM
- Ratio IC50 [10]: 3
- inhibition [12]: 94%
- IC50 (HeLa): 450 nM
- IC50 (MCF7): 10900 nM
- IC50 (CDK2/Cyclin A2): 15.4 nM
- IC50 (HCT-116 [21]): 700 nM
- IC50 (MDA-MB-231): 1800 nM
SMILES: NS(=O)(=O)c1ccc(Nc2nccc(Nc3nc4ccc(F)cc4s3)n2)cc1
- Activity (HCT-116 [1]): 46.92%
- Activity (HCT-116 [2]): 9.07%
- Activity (HCT-116 [3]): 0.384%
- Activity (HCT-116 [4]): 0.414%
- Activity (HCT-116 [5]): Dose-dependent effect
- Activity (HCT-116 [6]): 19.1%
- Activity (HCT-116 [7]): 0.027%
- Activity (HCT-116 [8]): 33.51%
- Activity (HCT-116 [9]): 39.03%
- Activity (HCT-116 [11]): 6.86%
- Activity (HCT-116 [13]): 29.1%
- Activity (HCT-116 [14]): 35.61%
- Activity (HCT-116 [15]): 0.74%
- Activity (HCT-116 [16]): 51.4%
- Activity (HCT-116 [17]): 36.61%
- Activity (HCT-116 [18]): 80.8%
- Activity (HCT-116 [19]): Dose-dependent effect
- Activity (HCT-116 [20]): 39.3%
- Activity (HCT-116 [22]): 10.1%
- Activity (HCT-116 [23]): 30.88%
- Activity (HCT-116 [24]): 22.3%
- Activity (HCT-116 [25]): 18.51%
- Activity (HCT-116 [26]): 34.57%
- Activity (HCT-116 [27]): 24.36%
- Activity (HCT-116 [28]): 64.3%
- Activity (HCT-116 [29]): 13%
